In general, MIC refers to the least concentration at which growth counts as inhibited.

Assay type in all cases: functional
The test system of one test is Klebsiella pneumoniae. As to the kind of experiment: Antibacterial activity against Klebsiella pneumoniae MTCC 618 by broth dilution method. The gist of the method:
(§1)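 Broth dilution per NCCL standards; all phosphorus ylides and conjugated alkynes tested in vitro.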
(In general: Dilution methods test growth across graded concentrations, often in twofold steps.)

For a further test, the system named is Escherichia coli. The test can be described thus: Antibacterial activity against Escherichia coli MTCC 443 by broth dilution method. The gist of the method:
as §1

A further test has as its system Bacillus subtilis. The test can be described thus: Antibacterial activity against Bacillus subtilis MTCC 441 by broth dilution method. The gist of the method: as §1
Test [1] has as its system Staphylococcus epidermidis. As to the kind of experiment: Antibacterial activity against Staphylococcus epidermidis MTCC 435 by broth dilution method. A digest of the protocol: as §1
Another test concerns Staphylococcus aureus. As to the kind of experiment: Antibacterial activity against Staphylococcus aureus MTCC 96 by broth dilution method. The gist of the method: as §1
Another test has as its system Pseudomonas aeruginosa. As to the kind of experiment: Antibacterial activity against Pseudomonas aeruginosa MTCC 741 by broth dilution method. The gist of the method: as §1
Another test has as its system Candida albicans. The test can be described thus: Antifungal activity against Candida albicans MTCC 227 at 100 ug/ml after 48 hrs by agar well diffusion method. The following applies: MTCC 227, 48 h, read-out: IZ. The gist of the method: (§2)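 Test samples and DMSO controls incubated at 27 °C for 48 h. Inhibition zone diameter measured in mm. Three to four replicates per treatment.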

A further test deals with Aspergillus niger. The test can be described thus: Antifungal activity against Aspergillus niger MTCC 344 at 100 ug/ml after 48 hrs by agar well diffusion method. Conditions: MTCC 344, 48 h, read-out: IZ. A digest of the protocol:
as §2
(In general: In agar diffusion tests the substance spreads into inoculated agar from a disc or well.)

The subject of another test is Aspergillus flavus. As to the kind of experiment: Antifungal activity against Aspergillus flavus MTCC 277 at 100 ug/ml after 48 hrs by agar well diffusion method. The following applies: MTCC 277, 48 h, read-out: IZ. A digest of the protocol: as §2
The next test relates to Diutina rugosa. The test can be described thus: Antifungal activity against Candida rugosa NCIM 3462 at 100 ug/ml after 48 hrs by agar well diffusion method. Conditions: NCIM 3462, 48 h, read-out: IZ. The gist of the method: as §2
A further test concerns Saccharomyces cerevisiae. As to the kind of experiment: Antifungal activity against Saccharomyces cerevisiae MTCC 36 at 100 ug/ml after 48 hrs by agar well diffusion method. Conditions: MTCC 36, 48 h, read-out: IZ. The gist of the method: as §2

In brackets after ≈: the same amount, converted by molar mass.

Turning to `CN[C@@H]1[C@H](O[C@H]2[C@H](O[C@H]3[C@H](O)[C@@H](O)[C@H](N=C(N)N)[C@@H](O)[C@@H]3N=C(N)N)O[C@@H](C)[C@]2(O)C=O)O[C@@H](CO)[C@H](O)[C@H]1O` [STREPTOMYCIN], the minimal inhibitory concentration (MIC) came to 3.12 µg/mL (≈ 5.37 µM) with Klebsiella pneumoniae; 6.25 µg/mL (≈ 10.7 µM) in the test on Escherichia coli; 6.25 µg/mL (≈ 10.7 µM) in the test on Bacillus subtilis; 3.12 µg/mL (≈ 5.37 µM) in test [1]; 6.25 µg/mL (≈ 10.7 µM) in the test on Staphylococcus aureus; 1.56 µg/mL (≈ 2.69 µM) with Pseudomonas aeruginosa.

As to `CCOC(=O)C(C(=O)c1ccccc1C)=P(c1ccccc1)(c1ccccc1)c1ccccc1`, the MIC (in the test with Klebsiella pneumoniae; against Escherichia coli; with Bacillus subtilis; in test [1]; with Staphylococcus aureus; in the test with Pseudomonas aeruginosa) was > 150 µg/mL throughout. The zone of inhibition at 100 µg/mL in the test with Candida albicans, in the test with Aspergillus niger, in the test with Aspergillus flavus, with Diutina rugosa and in the test with Saccharomyces cerevisiae was 0 mm in each case.

`CCOC(=O)C(C(=O)c1ccco1)=P(c1ccccc1)(c1ccccc1)c1ccccc1`: the minimal inhibitory concentration (MIC) (against Klebsiella pneumoniae; with Escherichia coli; in the test on Bacillus subtilis; in [1]; in the test with Staphylococcus aureus; against Pseudomonas aeruginosa) was > 150 µg/mL throughout. Moreover, the zone of inhibition at 100 µg/mL in the test on Candida albicans, in the test on Aspergillus niger, in the test on Aspergillus flavus, with Diutina rugosa and in the test on Saccharomyces cerevisiae was 0 mm in each case.

`CC(C)OC(=O)C(C(=O)c1ccc(Cl)nc1)=P(c1ccccc1)(c1ccccc1)c1ccccc1`: the MIC (against Klebsiella pneumoniae; against Escherichia coli; in the test on Bacillus subtilis; in test [1]; against Staphylococcus aureus; in the test with Pseudomonas aeruginosa) was > 150 µg/mL each time. The zone of inhibition at 100 µg/mL with Candida albicans, in the test on Aspergillus niger, with Aspergillus flavus, in the test on Diutina rugosa and in the test with Saccharomyces cerevisiae was 0 mm in each case.

Consider `CC1(C)S[C@@H]2[C@H](NC(=O)Cc3ccccc3)C(=O)N2[C@H]1C(=O)O` [PENICILLIN G], for which the MIC with Klebsiella pneumoniae stood at 6.25 µg/mL (≈ 18.7 µM); with Escherichia coli, 12.5 µg/mL (≈ 37.4 µM); against Bacillus subtilis, 1.56 µg/mL (≈ 4.67 µM); in test [1], 3.12 µg/mL (≈ 9.35 µM); in the test with Staphylococcus aureus it was 1.56 µg/mL (≈ 4.67 µM); in the test with Pseudomonas aeruginosa it was 12.5 µg/mL (≈ 37.4 µM).

In the case of `Cc1ccccc1C(=O)C(C#N)=P(c1ccccc1)(c1ccccc1)c1ccccc1`, the MIC (in the test with Klebsiella pneumoniae; in the test with Escherichia coli; in the test on Bacillus subtilis; in test [1]; against Staphylococcus aureus; in the test with Pseudomonas aeruginosa) was > 150 µg/mL in each case. Also, the zone of inhibition at 100 µg/mL in the test on Candida albicans, in the test on Aspergillus niger, in the test on Aspergillus flavus, in the test with Diutina rugosa and with Saccharomyces cerevisiae was 0 mm in each case.

As to `CC(C)(C)C(=O)C(C#N)=P(c1ccccc1)(c1ccccc1)c1ccccc1`, the MIC (in the test on Klebsiella pneumoniae; in the test on Escherichia coli; with Bacillus subtilis; in test [1]; in the test with Staphylococcus aureus; against Pseudomonas aeruginosa) was > 150 µg/mL throughout. Also, the zone of inhibition at 100 µg/mL with Candida albicans, in the test with Aspergillus niger, with Aspergillus flavus, with Diutina rugosa and in the test with Saccharomyces cerevisiae was 0 mm in each case.

Turning to `CCOC(=O)C(C(=O)C(C)(C)C)=P(c1ccccc1)(c1ccccc1)c1ccccc1`, the MIC (in the test on Klebsiella pneumoniae; against Escherichia coli; in the test with Bacillus subtilis; in test [1]; against Staphylococcus aureus; with Pseudomonas aeruginosa) was > 150 µg/mL each time. Further, the zone of inhibition at 100 µg/mL in the test on Candida albicans, with Aspergillus niger, in the test with Aspergillus flavus, in the test with Diutina rugosa and in the test on Saccharomyces cerevisiae was 0 mm throughout.
